This is an account of results in ChEMBL document CHEMBL4270630.

For data set [1], the system named is Influenza A virus. Description: Antiviral activity against Influenza A virus A/Virginia/ATCC3/2009(H1N1pdm) infected in MDCK cells assessed as reduction in virus-induced cytopathic effect after 3 days by microscopic method. The format is functional, organism-based, Influenza A virus (A/Virginia/03/2009(H1N1)). The note with it: 72 h. The gist of the method: (§1)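 Semi-confluent MDCK cells were infected at an MOI of 0.0004 PFU/cell in Ultra-MDCK infection medium with 2 μg/mL TPCK-trypsin, together with compounds. After 3 days at 35 °C, CPE was scored by microscopy and confirmed by MTS formazan viability. EC50 is the concentration giving 50% inhibition of virus-induced CPE. Values are means of two to five independent tests.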
(Cytopathic effects are the visible damage that an infection or toxin causes in cultured cells.)

A further data set concerns MDCK. Description: Cytotoxicity against MDCK cells assessed as reduction in cell viability after 3 days by MTS assay. The following applies: dog, mdck, 72 h. The format is cell-based, Canis lupus familiaris. A general note: Tetrazolium dyes change colour on reduction, which living cells bring about.
Data set [2] deals with Influenza B virus. Kind of data set: Antiviral activity against Influenza B virus B/HK/05/72 infected in MDCK cells after 3 days by MTS assay. The following applies: B/Hong Kong/05/1972, MDCK, 72 h. The format is functional, organism-based. The method in brief:
as §1

Data set [3] concerns Influenza A virus. Description: Antiviral activity against Influenza A virus A/Virginia/ATCC3/2009(H1N1pdm) infected in MDCK cells after 3 days by MTS assay. The format is functional, organism-based, Influenza A virus (A/Virginia/03/2009(H1N1)). The note with it: 72 h. The method in brief: as §1
Data set [4] relates to Influenza B virus. Kind of data set: Antiviral activity against Influenza B virus B/HK/05/72 infected in MDCK cells assessed as reduction in virus-induced cytopathic effect after 3 days by microscopic method. The format is functional, organism-based. The following applies: B/Hong Kong/05/1972, MDCK, 72 h. The method in brief:
as §1

Data set [5] has as its system H3N2 subtype. Description: Antiviral activity against Influenza A virus A/HK/7/87(H3N2) infected in MDCK cells assessed as reduction in virus-induced cytopathic effect after 3 days by microscopic method. The format is functional, organism-based. The following applies: A/Hong Kong/7/1987(H3N2), 72 h. The method in brief: as §1
For data set [6], the system named is H3N2 subtype. Kind of data set: Antiviral activity against Influenza A virus A/HK/7/87(H3N2) infected in MDCK cells after 3 days by MTS assay. The format is functional, organism-based. The note with it: A/Hong Kong/7/1987(H3N2), 72 h. The method in brief:
as §1

Data set [7] concerns Influenza A virus. Description: Antiviral activity against Influenza A virus A/PR/8/34(H1N1) infected in MDCK cells assessed as reduction in virus-induced cytopathic effect after 3 days by microscopic method. The format is functional, organism-based, A/Puerto Rico/8/1934(H1N1). The following applies: Influenza A virus, A/Puerto Rico/8/1934(H1N1), MDCK, 72 h. The gist of the method: as §1

Data set [8] relates to Influenza A virus. Description: Antiviral activity against Influenza A virus A/PR/8/34(H1N1) infected in MDCK cells after 3 days by MTS assay. The note with it: Influenza A virus, A/Puerto Rico/8/1934(H1N1), MDCK, 72 h. The format is functional, organism-based, A/Puerto Rico/8/1934(H1N1). The method in brief:
as §1

Data set [9] can be described thus: Cytotoxicity against MDCK cells assessed as alteration in cell morphology after 3 days by microscopic method. The format is cell-based, Canis lupus familiaris. The note with it: dog. The method in brief:
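Mock-infected MDCK cells were treated with compounds in parallel with the antiviral assay, 3 days at 35 °C. MCC is the concentration causing minimal change in cell morphology by microscopy. CC50 is the 50% cytotoxic concentration by MTS formazan viability assay.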

Usually EC50 stands for the concentration needed to bring the measured effect to its halfway point. As usually defined, the CC50 is the concentration giving 50% cytotoxicity. On to `CC(=O)N[C@H]1[C@H](O[C@@H]2c3ccc(c(Cl)c3)Oc3cc4cc(c3O)Oc3ccc(cc3Cl)C[C@H]3NC(=O)C(n5cc(CN6C(=O)C(SC[C@H]7O[C@@H]8OC(C)(C)O[C@@H]8[C@H]8OC(C)(C)O[C@H]87)=C(SC[C@H]7O[C@@H]8OC(C)(C)O[C@@H]8[C@H]8OC(C)(C)O[C@H]87)C6=O)nn5)c5ccc(O)c(c5)Oc5cc(O)cc(c5)[C@H](NC3=O)C(=O)N[C@H]4C(O)N[C@H]3C(=O)N[C@H]2C(=O)N[C@@H](C(=O)O)c2cc(O)cc(O)c2-c2cc3ccc2O)O[C@H](CO)[C@@H](O)[C@@H]1O` (stereo not given in full), for which the EC50 in the data set with Influenza A virus [1], in the data set on Influenza B virus [2], in the data set with Influenza A virus [3], in the data set with Influenza B virus [4], in the data set on H3N2 subtype [5] and in the data set with H3N2 subtype [6] was > 100 µM throughout. Besides, the EC50 with Influenza A virus [7] and with Influenza A virus [8] was > 100 µM in each case. The CC50 in the data set on MDCK turned out to be 18 µM. The MCC at 72 h in data set [9] stood at 20 µM.

On to `CCCCCCCCCCCCSC1=C(SCCCCCCCCCCCC)C(=O)N(Cc2cn(C3C(=O)N[C@@H]4Cc5ccc(c(Cl)c5)Oc5cc6cc(c5O)Oc5ccc(cc5Cl)[C@@H](O[C@@H]5O[C@H](CO)[C@@H](O)[C@H](O)[C@H]5NC(C)=O)[C@H]5NC(=O)[C@H](NC(O)[C@@H]6NC(=O)[C@@H](NC4=O)c4cc(O)cc(c4)Oc4cc3ccc4O)c3ccc(O)c(c3)-c3c(O)cc(O)cc3[C@H](C(=O)O)NC5=O)nn2)C1=O` (stereo not given in full), for which the EC50 in the data set with Influenza A virus [1], in the data set with Influenza B virus [2], with Influenza A virus [3], in the data set with Influenza B virus [4], in the data set on H3N2 subtype [5] and in the data set with H3N2 subtype [6] was > 100 µM throughout. Moreover, the EC50 with Influenza A virus [7] and in the data set on Influenza A virus [8] was > 100 µM in each case. Also, the CC50 in the data set on MDCK is 75 µM. Besides, in data set [9], the MCC at 72 h is 100 µM.

In the case of `CCCSC1=C(SCCC)C(=O)N(Cc2cn(C3C(=O)N[C@@H]4Cc5ccc(c(Cl)c5)Oc5cc6cc(c5O)Oc5ccc(cc5Cl)[C@@H](O[C@@H]5O[C@H](CO)[C@@H](O)[C@H](O)[C@H]5NC(C)=O)[C@H]5NC(=O)[C@H](NC(O)[C@@H]6NC(=O)[C@@H](NC4=O)c4cc(O)cc(c4)Oc4cc3ccc4O)c3ccc(O)c(c3)-c3c(O)cc(O)cc3[C@H](C(=O)O)NC5=O)nn2)C1=O` (stereo not given in full), the EC50 in the data set with Influenza A virus [1], in the data set with Influenza B virus [2], in the data set with Influenza A virus [3], in the data set with Influenza B virus [4], with H3N2 subtype [5] and with H3N2 subtype [6] was > 100 µM throughout. Moreover, the EC50 in the data set on Influenza A virus [7] and with Influenza A virus [8] was > 100 µM in each case. In addition, in the data set with MDCK, the CC50 turned out to be 22 µM. The MCC at 72 h in data set [9] was 20 µM.
